From ChEMBL document CHEMBL5357072, “Structural Modification of Noscapine via Photoredox/Nickel Dual Catalysis for the Discovery of S-Phase Arresting Agents” (ACS Med Chem Lett, 2024)
Blank lines part the entries; values can stand above or below the molecule they belong to.

Experiments:
MOLM-13 [1] = experiment: Induction of apoptosis in human MOLM-13 cells assessed as viable cells at 10 uM incubated for 48 hrs by Annexin V-FITC/PI staining based flow cytometric analysis (reference value: 92.24%); assay type: functional; conditions: read-out: Activity
JeKo-1 [2] = experiment: Antiproliferative activity against human JeKo-1 cells assessed as inhibition of cell growth incubated for 48 hrs by CCK8 assay; assay type: functional, cell-based; conditions: JeKo-1, 48 h
In short: (§1)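 CCK-8 growth-inhibition assay in the malignant haematological lines MOLM-13, NB4 and Jeko-1 and in normal PBMC. Cells were treated across a range of doses and IC50 taken as the half-maximal growth-inhibitory concentration. Data are mean ± SD of triplicate samples, and experiments were repeated at least three times.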

MOLM-13 [3] = experiment: Induction of apoptosis in human MOLM-13 cells assessed as early apoptotic cells at 10 uM incubated for 48 hrs by Annexin V-FITC/PI staining based flow cytometric analysis (reference value: 4.10%); assay type: functional
MOLM-13 [4] = experiment: Cell cycle arrest in human MOLM-13 cells assessed as accumulation of G2/M phase cells at 2.5 uM incubated for 24 hrs by RNase A/PI staining based flow cytometry analysis (reference value: 11.74%); assay type: functional
MOLM-13 [5] = experiment: Cell cycle arrest in human MOLM-13 cells assessed as accumulation of G2/M phase cells at 10 uM incubated for 24 hrs by RNase A/PI staining based flow cytometry analysis (reference value: 11.74%); assay type: functional
NB-4 [6] = experiment: Antiproliferative activity against human NB4 cells assessed as inhibition of cell growth incubated for 48 hrs by CCK8 assay; assay type: functional, cell-based; conditions: NB-4, 48 h; in short: as §1
A549 = experiment: Antiproliferative activity against human A549 cells assessed as cell growth inhibition at 10 uM incubated for 48 hrs by CCK8 assay relative to control; assay type: functional; conditions: read-out: GI
In short: (§2)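 Single-concentration screen of six cancer cell lines. Cells were exposed to 10 μM compound and growth was measured by CCK-8 assay. Results are reported as inhibition rate at 10 μM.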

MOLM-13 [7] = experiment: Induction of apoptosis in human MOLM-13 cells assessed as viable cells at 5 uM incubated for 48 hrs by Annexin V-FITC/PI staining based flow cytometric analysis (reference value: 92.24%); assay type: functional; conditions: read-out: Activity
MOLM-13 [8] = experiment: Induction of apoptosis in human MOLM-13 cells assessed as early apoptotic cells at 5 uM incubated for 48 hrs by Annexin V-FITC/PI staining based flow cytometric analysis (reference value: 4.10%); assay type: functional
PBMC = experiment: Cytotoxicity against human PBMC assessed as reduction in cell viability incubated for 48 hrs by CCK8 assay; assay type: toxicity, cell-based; in short: as §1
MOLM-13 [9] = experiment: Induction of apoptosis in human MOLM-13 cells assessed as late apoptotic cells at 2.5 uM incubated for 48 hrs by Annexin V-FITC/PI staining based flow cytometric analysis (reference value: 3.17%); assay type: functional
MOLM-13 [10] = experiment: Antiproliferative activity against human MOLM-13 cells assessed as cell growth inhibition at 10 uM incubated for 48 hrs by CCK8 assay relative to control; assay type: functional; conditions: read-out: GI; in short: as §2
MOLM-13 [11] = experiment: Induction of apoptosis in human MOLM-13 cells assessed as necrotic cells at 10 uM incubated for 48 hrs by Annexin V-FITC/PI staining based flow cytometric analysis (reference value: 0.48%); assay type: functional
MOLM-13 [12] = experiment: Cell cycle arrest in human MOLM-13 cells assessed as accumulation of S phase cells at 2.5 uM incubated for 24 hrs by RNase A/PI staining based flow cytometry analysis (reference value: 50.12%); assay type: functional
MOLM-13 [13] = experiment: Antiproliferative activity against human MOLM-13 cells assessed as inhibition of cell growth incubated for 48 hrs by CCK8 assay; assay type: functional, cell-based; conditions: MOLM-13, 48 h; in short: as §1
MOLM-13 [14] = experiment: Induction of apoptosis in human MOLM-13 cells assessed as late apoptotic cells at 5 uM incubated for 48 hrs by Annexin V-FITC/PI staining based flow cytometric analysis (reference value: 3.17%); assay type: functional
HeLa [15] = experiment: Antiproliferative activity against human HeLa cells assessed as cell growth inhibition at 10 uM incubated for 48 hrs by CCK8 assay relative to control; assay type: functional; conditions: read-out: GI; in short: as §2
MOLM-13 [16] = experiment: Cell cycle arrest in human MOLM-13 cells assessed as accumulation of G0/G1 phase cells at 10 uM incubated for 24 hrs by RNase A/PI staining based flow cytometry analysis (reference value: 38.14%); assay type: functional
MOLM-13 [17] = experiment: Induction of apoptosis in human MOLM-13 cells assessed as necrotic cells at 2.5 uM incubated for 48 hrs by Annexin V-FITC/PI staining based flow cytometric analysis (reference value: 0.48%); assay type: functional
MOLM-13 [18] = experiment: Cell cycle arrest in human MOLM-13 cells assessed as accumulation of S phase cells at 10 uM incubated for 24 hrs by RNase A/PI staining based flow cytometry analysis (reference value: 50.12%); assay type: functional
MOLM-13 [19] = experiment: Induction of apoptosis in human MOLM-13 cells assessed as viable cells at 2.5 uM incubated for 48 hrs by Annexin V-FITC/PI staining based flow cytometric analysis (reference value: 92.24%); assay type: functional; conditions: read-out: Activity
MOLM-13 [20] = experiment: Induction of apoptosis in human MOLM-13 cells assessed as necrotic cells at 5 uM incubated for 48 hrs by Annexin V-FITC/PI staining based flow cytometric analysis (reference value: 0.48%); assay type: functional
NB-4 [21] = experiment: Antiproliferative activity against human NB4 cells assessed as cell growth inhibition at 10 uM incubated for 48 hrs by CCK8 assay relative to control; assay type: functional; conditions: read-out: GI; in short: as §2
MOLM-13 [22] = experiment: Cell cycle arrest in human MOLM-13 cells assessed as accumulation of G2/M phase cells at 5 uM incubated for 24 hrs by RNase A/PI staining based flow cytometry analysis (reference value: 11.74%); assay type: functional
MOLM-13 [23] = experiment: Cell cycle arrest in human MOLM-13 cells assessed as accumulation of G0/G1 phase cells at 2.5 uM incubated for 24 hrs by RNase A/PI staining based flow cytometry analysis (reference value: 38.14%); assay type: functional
MOLM-13 [24] = experiment: Cell cycle arrest in human MOLM-13 cells assessed as accumulation of G0/G1 phase cells at 5 uM incubated for 24 hrs by RNase A/PI staining based flow cytometry analysis (reference value: 38.14%); assay type: functional
U-251 = experiment: Antiproliferative activity against human U-251 cells assessed as cell growth inhibition at 10 uM incubated for 48 hrs by CCK8 assay relative to control; assay type: functional; conditions: read-out: GI; in short: as §2
JeKo-1 [25] = experiment: Antiproliferative activity against human JeKo-1 cells assessed as cell growth inhibition at 10 uM incubated for 48 hrs by CCK8 assay relative to control; assay type: functional; conditions: read-out: GI; in short: as §2
MOLM-13 [26] = experiment: Induction of apoptosis in human MOLM-13 cells assessed as late apoptotic cells at 10 uM incubated for 48 hrs by Annexin V-FITC/PI staining based flow cytometric analysis (reference value: 3.17%); assay type: functional
MOLM-13 [27] = experiment: Induction of apoptosis in human MOLM-13 cells assessed as early apoptotic cells at 2.5 uM incubated for 48 hrs by Annexin V-FITC/PI staining based flow cytometric analysis (reference value: 4.10%); assay type: functional
MOLM-13 [28] = experiment: Cell cycle arrest in human MOLM-13 cells assessed as accumulation of S phase cells at 5 uM incubated for 24 hrs by RNase A/PI staining based flow cytometry analysis (reference value: 50.12%); assay type: functional
[29] = Antiproliferative activity against Renal 1983 cells (unknown origin) assessed as inhibition of cell proliferation; assay type: functional, cell-based; conditions: Renal 1983 cell
HeLa [30] = experiment: Antiproliferative activity against human HeLa cells assessed as inhibition of cell proliferation; assay type: functional, cell-based
MCF7 = experiment: Antiproliferative activity against human MCF7 cells assessed as inhibition of cell proliferation; assay type: functional, cell-based

SMILES: COc1ccc2c(c1OC)C(=O)O[C@@H]2[C@H]1c2c(c(CC3CN(C(=O)OCc4ccccc4)C3)c3c(c2OC)OCO3)CCN1C(=O)OC(C)(C)C
viability at 10 µM (MOLM-13 [1]): 53.5%
IC50 (JeKo-1 [2]): 3.39 µM
Activity (MOLM-13 [3]): 19.67%
Activity (MOLM-13 [4]): 16.36%
Activity (MOLM-13 [5]): 5.11%
IC50 (NB-4 [6]): 5.25 µM
inhibition of growth at 10 µM (A549): 57%
viability at 5 µM (MOLM-13 [7]): 62%
Activity (MOLM-13 [8]): 16.95%
Activity (PBMC): Non-Toxic
Activity (MOLM-13 [9]): 4.35%
inhibition of growth at 10 µM (MOLM-13 [10]): 79.8%
Activity (MOLM-13 [11]): 3.2%
Activity (MOLM-13 [12]): 46.7%
IC50 (MOLM-13 [13]): 3.12 µM
Activity (MOLM-13 [14]): 18.62%
inhibition of growth at 10 µM (HeLa [15]): 62.7%
Activity (MOLM-13 [16]): 12.45%
Activity (MOLM-13 [17]): 0.52%
Activity (MOLM-13 [18]): 82.44%
viability at 2.5 µM (MOLM-13 [19]): 90.1%
Activity (MOLM-13 [20]): 2.41%
inhibition of growth at 10 µM (NB-4 [21]): 60.5%
Activity (MOLM-13 [22]): 9.96%
Activity (MOLM-13 [23]): 36.94%
Activity (MOLM-13 [24]): 16.37%
inhibition of growth at 10 µM (U-251): 37.1%
inhibition of growth at 10 µM (JeKo-1 [25]): 74.3%
Activity (MOLM-13 [26]): 23.68%
Activity (MOLM-13 [27]): 5.01%
Activity (MOLM-13 [28]): 73.67%

SMILES: COc1ccc2c(c1OC)C(=O)O[C@@H]2[C@H]1c2c(c(CC3CCC3)c3c(c2OC)OCO3)CCN1C(=O)OC(C)(C)C
inhibition of growth at 10 µM (A549): < 5%
inhibition of growth at 10 µM (MOLM-13 [10]): 53.1%
inhibition of growth at 10 µM (HeLa [15]): < 5%
inhibition of growth at 10 µM (NB-4 [21]): 8.8%
inhibition of growth at 10 µM (U-251): < 5%
inhibition of growth at 10 µM (JeKo-1 [25]): 6.67%

SMILES: CCC(C)Cc1c2c(c(OC)c3c1OCO3)[C@H]([C@H]1OC(=O)c3c1ccc(OC)c3OC)N(C(=O)OC(C)(C)C)CC2 (some centres undefined)
inhibition of growth at 10 µM (A549): < 5%
inhibition of growth at 10 µM (MOLM-13 [10]): 51.2%
inhibition of growth at 10 µM (HeLa [15]): 6.92%
inhibition of growth at 10 µM (NB-4 [21]): 9.33%
inhibition of growth at 10 µM (U-251): < 5%
inhibition of growth at 10 µM (JeKo-1 [25]): 24%

SMILES: Nc1ccn([C@@H]2O[C@H](CO)[C@@H](O)C2(F)F)c(=O)n1 [GEMCITABINE]
inhibition of growth at 10 µM (A549): 62.3%
inhibition of growth at 10 µM (MOLM-13 [10]): 74.1%
inhibition of growth at 10 µM (HeLa [15]): 61.4%
inhibition of growth at 10 µM (NB-4 [21]): 95.7%
inhibition of growth at 10 µM (U-251): 69.7%
inhibition of growth at 10 µM (JeKo-1 [25]): 65.2%

Now from value to molecule, other results behind:

IC50 (MOLM-13 [13]): 7.78 µM
SMILES: COc1ccc2c(c1OC)C(=O)O[C@@H]2[C@@H]1NCCc2c(CC3CN(C(=O)OCc4ccccc4)C3)c3c(c(OC)c21)OCO3
IC50 (JeKo-1 [2]): 7.57 µM
IC50 (NB-4 [6]): 13.2 µM

IC50 (MOLM-13 [13]): > 20 µM
SMILES: COc1ccc2c(c1OC)C(=O)O[C@@H]2[C@H]1c2c(c(CC3CN(C(C)=O)C3)c3c(c2OC)OCO3)CCN1C
IC50 (JeKo-1 [2]): > 20 µM
IC50 (NB-4 [6]): > 20 µM

IC50 (HeLa [30]): 25 µM
IC50 (MCF7): 42 µM
IC50 (MOLM-13 [13]): > 20 µM
SMILES: COc1ccc2c(c1OC)C(=O)O[C@@H]2[C@H]1c2c(cc3c(c2OC)OCO3)CCN1C [NOSCAPINE]
viability at 10 µM (MOLM-13 [1]): 83%
IC50 (JeKo-1 [2]): > 20 µM
IC50 [29]: 39 µM
Activity (MOLM-13 [3]): 6.9%
Activity (MOLM-13 [5]): 13.8%
IC50 (NB-4 [6]): > 20 µM
inhibition of growth at 10 µM (A549): < 5%
inhibition of growth at 10 µM (MOLM-13 [10]): 19%
Activity (MOLM-13 [11]): 1.71%
inhibition of growth at 10 µM (HeLa [15]): < 5%
Activity (MOLM-13 [16]): 25.66%
Activity (MOLM-13 [18]): 60.54%
inhibition of growth at 10 µM (NB-4 [21]): 26.7%
inhibition of growth at 10 µM (U-251): < 5%
inhibition of growth at 10 µM (JeKo-1 [25]): < 5%
Activity (MOLM-13 [26]): 8.44%
